Experimental data reported in article PMC2757176 (The Journal of biological chemistry, 2009).
Blank lines part the entries; values can stand above or below the compound they belong to. Non-standard residues stand in square brackets, D forms with d. Residues, ends and D or L forms follow the SMILES beside them. *: point of attachment. Biotin = O=C1N[C@H]2[C@H](CS[C@H]2CCCCC(=O)*)N1; pY = N[C@@H](Cc1ccc(OP(=O)(O)O)cc1)C(=O)O

Experiments:
Experiment in all cases: Biacore
Assay type in all cases: binding
human LCK SH3-SH2 = human LCK SH3-SH2 (Homo sapiens, UniProt P06239)
Method in brief: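 Recombinant human LCK SH3-SH2 (aa 58–230), N-terminal His-tagged, nickel-agarose purified, gel-filtered; concentration from A280 using a theoretical extinction coefficient. BIAcore 3000 at 37 °C: ~3000 RU streptavidin amine-coupled to CM5 captured biotinylated peptides (CD2 proline-rich peptides ~100 RU; phospho-CD244 ITSM1 ~25 RU). Protein passed at various concentrations; equilibrium binding fitted for Kd against a control flow cell.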

human FYN SH3-SH2 = human FYN SH3-SH2 (Homo sapiens, UniProt P06241)
human PLC-γ1 SH2 N+C = molecular target: T1, human PLC-γ1 SH2 N+C (Homo sapiens, UniProt P19174); details: ratio of SPR affinities, PLC-γ1 SH2 N+C versus FYN-SH3-SH2
T1 sequence (P19174 545-749): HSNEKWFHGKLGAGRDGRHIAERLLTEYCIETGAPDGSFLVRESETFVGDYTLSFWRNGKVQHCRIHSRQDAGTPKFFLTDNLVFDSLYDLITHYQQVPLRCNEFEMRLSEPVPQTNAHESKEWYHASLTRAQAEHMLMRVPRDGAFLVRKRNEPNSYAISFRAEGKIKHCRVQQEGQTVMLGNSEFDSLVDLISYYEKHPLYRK

Chain of human FYN SH3-SH2 (P06241 82-248): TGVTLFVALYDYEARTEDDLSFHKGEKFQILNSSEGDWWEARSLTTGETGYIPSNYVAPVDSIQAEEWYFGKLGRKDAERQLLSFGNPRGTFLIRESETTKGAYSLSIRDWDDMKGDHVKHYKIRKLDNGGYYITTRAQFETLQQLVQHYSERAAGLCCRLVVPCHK
Chain of human LCK SH3-SH2 (P06239 58-230): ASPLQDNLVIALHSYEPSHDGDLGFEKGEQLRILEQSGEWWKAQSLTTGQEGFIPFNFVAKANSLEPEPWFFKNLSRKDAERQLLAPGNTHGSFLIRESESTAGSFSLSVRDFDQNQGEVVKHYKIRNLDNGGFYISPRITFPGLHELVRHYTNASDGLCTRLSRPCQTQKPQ

Compound: CC(C)[C@H](NC(=O)[C@H](CCCNC(=N)N)NC(=O)[C@H](Cc1c[nH]cn1)NC(=O)CNC(=O)[C@@H]1CCCN1C(=O)[C@@H]1CCCN1C(=O)[C@@H]1CCCN1C(=O)[C@@H]1CCCN1C(=O)[C@H](CCCNC(=N)N)NC(=O)[C@H](Cc1c[nH]cn1)NC(=O)[C@H](CO)NC(=O)[C@@H]1CCCN1C(=O)[C@H](C)NC(=O)[C@H](CCC(N)=O)NC(=O)[C@H](CO)NC(=O)[C@H](CCCNC(=N)N)NC(=O)[C@H](Cc1c[nH]cn1)NC(=O)CNC(=O)[C@@H]1CCCN1C(=O)[C@@H]1CCCN1C(=O)[C@@H]1CCCN1C(=O)[C@@H]1CCCN1C(=O)[C@@H]1CCCN1C(=O)[C@H](Cc1c[nH]cn1)NC(=O)CCCC[C@@H]1SC[C@@H]2NC(=O)N[C@@H]21)C(=O)N[C@@H](CCC(N)=O)C(=O)O [CD2-281-305] (Biotin-HPPPPPGHRSQAPSHRPPPPGHRVQ-OH)
Kd (human LCK SH3-SH2): > 1000 µM

Compound: CC(C)C[C@H](NC(=O)[C@@H]1CCCN1C(=O)[C@@H]1CCCN1C(=O)CNC(=O)[C@H](CCCCN)NC(=O)[C@H](CCC(N)=O)NC(=O)CCCC[C@@H]1SC[C@@H]2NC(=O)N[C@@H]21)C(=O)N1CCC[C@H]1C(=O)N[C@@H](CCCNC(=N)N)C(=O)N1CCC[C@H]1C(=O)N[C@@H](CCCNC(=N)N)C(=O)N[C@H](C(=O)N[C@@H](CCC(N)=O)C(=O)N1CCC[C@H]1C(=O)N[C@@H](CCCCN)C(=O)N1CCC[C@H]1C(=O)N1CCC[C@H]1C(=O)N[C@@H](Cc1c[nH]cn1)C(=O)NCC(=O)O)C(C)C [CD2-322] (Biotin-QKGPPLPRPRVQPKPPHG-OH)
Kd (human LCK SH3-SH2): > 1000 µM

FYN binding, fold weaker than to the CD244 ITSM (human FYN SH3-SH2; ratio of SPR affinities, relative to CD244 ITSM 1 peptide): ~ 5 fold | fold increase in affinity of PLC-γ1 compared with FYN binding (human PLC-γ1 SH2 N+C): 30 fold
Compound: CC(C)C[C@H](NC(=O)[C@@H](NC(=O)[C@H](CC(=O)O)NC(=O)[C@@H](NC(=O)[C@H](Cc1ccc(OP(=O)(O)O)cc1)NC(=O)[C@H](CC(=O)O)NC(=O)[C@H](CO)NC(=O)[C@H](CC(N)=O)NC(=O)[C@H](CO)NC(=O)[C@H](CC(N)=O)NC(=O)CCCC[C@@H]1SC[C@@H]2NC(=O)N[C@@H]21)C(C)C)C(C)C)C(=O)N1CCC[C@H]1C(=O)O [EAT-2 127] (Biotin-NSNSD[pY]VDVLP-OH)

FYN-SH3-SH2 binding to immobilised peptide (in words) (human FYN SH3-SH2; SPR, 37 °C, biotinylated peptide on streptavidin chip): Negligible binding
Compound: Biotin-KQFQP[pY]FIPIN-OH [CTLA-4, reference compound]
